Experimental findings from ChEMBL document CHEMBL5150048, “Synthesis and Evaluation of Polymyxins Bearing Reductively Labile Disulfide-Linked Lipids” (J Med Chem, 2022) are described below.

Starred links: 1 amine or outer side, 2 acyl side, 3 side chain; linkers in the order of their positions; H or OH if unused. Positions of bridges follow the written chain, without caps; N, C: chain ends. Non-standard residues stand in square brackets, D forms with d. Residues, ends and D or L forms follow the SMILES beside them. *: point of attachment. X2 = CC(C)CCCCC[C@@H](N[*:1])C(=O)[*:2]; S(2-cyclohexylethyl) = C1CCC(CCS*)CC1; S(3-Cl-benzyl) = Clc1cccc(CS*)c1; X3 = c1ccc(Oc2ccc(CS*)cc2)cc1; X5 = c1ccc(-c2ccc(CS*)cc2)cc1; S(3-Methylbutyl) = CC(C)CCS*; X6 = c1ccc(-c2ccc(S*)cc2)cc1; Dab = NCC[C@H](N)C(=O)O; X1 = CC(C)CCCCS*; X4 = CCCCCCS*

In one series the test system is Erythrocyte. Put plainly: Hemolytic activity in sheep erythrocytes at 128 ug/ml incubated for 1 hr by absorbance based analysis. Type of series: toxicity, cell-based, Ovis aries. To be noted: dose 128 µg/ml. The essentials: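 Defibrinated sheep red cells were washed four times in PBS with 0.002% Tween20 and adjusted to A415 2.5–3.0. They were mixed 1:1 by volume with compound serial dilutions (128–4 μg/mL, before mixing) and shaken 1 h at 37 °C. After centrifugation, supernatant was diluted in PBS and read at 415 nm. Values were background-corrected and given as % of 0.1% Triton X-100 lysis, from triplicates.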

The nature of series [1]: Toxicity index, ratio of test compound TC50 to polymyxin B TC50 for cytotoxicity against human differentiated conditionally immortalized RPTEC cells incubated for 24 hrs by PrestoBlue reagent based assay. In kind it is cell-based.
Another series relates to Escherichia coli. In words: Antibacterial activity against Escherichia coli ATCC 25922 assessed as inhibition of bacterial growth by CLSI based broth microdilution method. Type of series: functional. The essentials:
(§1)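 Broth microdilution per CLSI. Colonies from overnight blood agar at 37 °C were grown in TSB to OD600 0.5. Compounds (6.4 mg/mL DMSO stock) were diluted serially in CAMHB (12.5 μg/mL Mg2+, 20 μg/mL Ca2+) in polypropylene plates and inoculated to a final 10^6 CFU/mL, then incubated at 37 °C under gas-permeable membrane. MIC is the lowest concentration without visible growth, from at least duplicate experiments.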
(In general: Broth dilution looks for growth in wells or tubes with falling amounts of substance.)

The subject of the next series is Klebsiella pneumoniae. In words: Antibacterial activity against Klebsiella pneumoniae ATCC 13883 assessed as inhibition of bacterial growth by CLSI based broth microdilution method. Type of series: functional. The essentials:
as §1

A further series relates to Acinetobacter baumannii. Put plainly: Antibacterial activity against Acinetobacter baumannii ATCC 19606 assessed as inhibition of bacterial growth by CLSI based broth microdilution method. In kind it is functional. The gist of the method:
as §1

For the next series, the system named is Pseudomonas aeruginosa. Put plainly: Antibacterial activity against Pseudomonas aeruginosa ATCC 27853 assessed as inhibition of bacterial growth by CLSI based broth microdilution method. Type of series: functional. The essentials:
as §1

A short description of series [2]: Stability of the compound in PBS assessed as drug degradation at 1 mg/ml incubated for 24 hrs in presence of 5 mM glutathione by RP-HPLC analysis. In kind it is physicochemical. To be noted: buffer. The essentials:
(§2)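 Compound (1 mg/mL stock) was mixed 1:9 by volume with PBS glutathione stock: 5.5 μM for the low-glutathione line (7), 5.5 mM for the high-glutathione line (8). Vials were N2-flushed and held in the HPLC autosampler at RT. Samples at 0, 1, 2, 3, 4, 8, 10 and 24 h were analysed by RP-HPLC, UV 214 nm, and quantified against an external calibration curve in PBS run in duplicate.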

The nature of series [3]: Stability of the compound in PBS assessed as compound remaining at 1 mg/ml incubated for 24 hrs in presence of 5 uM glutathione by RP-HPLC analysis. Type of series: physicochemical. Particulars: PBS with 5 uM glutathione, read-out: Stability. The essentials: as §2
Series [4] can be described thus: Cytotoxicity against human differentiated conditionally immortalized RPTEC cells assessed as reduction in cell viability incubated for 24 hrs by PrestoBlue reagent based assay. Type of series: toxicity. To be noted: read-out: TC50. The gist of the method: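 ciPTEC (OAT-1) cells were seeded at 2.0 × 10^5 cells/mL in DMEM/F-12 with 10% FCS, insulin, transferrin, selenium, hydrocortisone, EGF and tri-iodothyronine. They were differentiated 24 h at 33 °C then 6 days at 37 °C, 5% CO2. Compounds serially diluted in serum-free medium were applied for 24 h at 37 °C, then 10% PrestoBlue in HBSS was added. Fluorescence (ex 530/em 590 nm) was background-corrected and normalized to untreated cells. TC50 came from nonlinear regression with bottom fixed at 0.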

For orientation: MIC means the least concentration at which growth counts as inhibited.

As to `CC(C)CCCCSSC[C@@H](N)C(=O)N[C@H](C(=O)N[C@@H](CCN)C(=O)N[C@H]1CCNC(=O)[C@H]([C@@H](C)O)NC(=O)[C@H](CCN)NC(=O)[C@H](CCN)NC(=O)[C@H](CC(C)C)NC(=O)[C@@H](Cc2ccccc2)NC(=O)[C@H](CCN)NC1=O)[C@@H](C)O` (H-[dC](X1)T[Dab][Dab][Dab][dF]L[Dab][Dab]T; lactam 4-C), the Activity entry with Erythrocyte was “Non-Toxic”.
The same measure, in the same setting: next, `CCCCCCSSC[C@@H](N)C(=O)N[C@H](C(=O)N[C@@H](CCN)C(=O)N[C@H]1CCNC(=O)[C@H]([C@@H](C)O)NC(=O)[C@H](CCN)NC(=O)[C@H](CCN)NC(=O)[C@H](CC(C)C)NC(=O)[C@@H](Cc2ccccc2)NC(=O)[C@H](CCN)NC1=O)[C@@H](C)O` (H-[dC](X4)T[Dab][Dab][Dab][dF]L[Dab][Dab]T; lactam 4-C): “Non-Toxic”.
Turning to `CC(C)C[C@@H]1NC(=O)[C@@H](Cc2ccccc2)NC(=O)[C@H](CCN)NC(=O)[C@@H](NC(=O)[C@H](CCN)NC(=O)[C@@H](N)[C@@H](C)O)CCNC(=O)[C@H]([C@@H](C)O)NC(=O)[C@H](CCN)NC(=O)[C@H](CCN)NC1=O` [POLYMYXIN B NONAPEPTIDE] (H-T[Dab][Dab][Dab][dF]L[Dab][Dab]T; lactam 3-C), the selectivity ratio at 24 h in [1] was more than 10. Besides, the minimal inhibitory concentration (MIC) with Escherichia coli, in the series on Klebsiella pneumoniae, in the series on Acinetobacter baumannii and in the series with Pseudomonas aeruginosa was more than 32 µg/mL in each case.
For `CC(C)C[C@@H]1NC(=O)[C@@H](Cc2ccccc2)NC(=O)[C@H](CCN)NC(=O)[C@@H](NC(=O)[C@H](CCN)NC(=O)[C@@H](NC(=O)[C@H](N)CSSCc2ccc(Oc3ccccc3)cc2)[C@@H](C)O)CCNC(=O)[C@H]([C@@H](C)O)NC(=O)[C@H](CCN)NC(=O)[C@H](CCN)NC1=O` (H-[dC](X3)T[Dab][Dab][Dab][dF]L[Dab][Dab]T; lactam 4-C), in the series with Erythrocyte, the Activity entry is “Non-Toxic”.
Regarding `CC(C)CCSSC[C@H](N)C(=O)N[C@H](C(=O)N[C@@H](CCN)C(=O)N[C@H]1CCNC(=O)[C@H]([C@@H](C)O)NC(=O)[C@H](CCN)NC(=O)[C@H](CCN)NC(=O)[C@H](CC(C)C)NC(=O)[C@@H](Cc2ccccc2)NC(=O)[C@H](CCN)NC1=O)[C@@H](C)O` (H-C(S(3-Methylbutyl))T[Dab][Dab][Dab][dF]L[Dab][Dab]T; lactam 4-C), the MIC with Acinetobacter baumannii was more than 32 µg/mL.
For the compound `CCCCCCSSC[C@H](N)C(=O)N[C@H](C(=O)N[C@@H](CCN)C(=O)N[C@H]1CCNC(=O)[C@H]([C@@H](C)O)NC(=O)[C@H](CCN)NC(=O)[C@H](CCN)NC(=O)[C@H](CC(C)C)NC(=O)[C@@H](Cc2ccccc2)NC(=O)[C@H](CCN)NC1=O)[C@@H](C)O` (H-C(X4)T[Dab][Dab][Dab][dF]L[Dab][Dab]T; lactam 4-C), the MIC in the series with Acinetobacter baumannii was more than 32 µg/mL.
Turning to `CC(C)C[C@@H]1NC(=O)[C@@H](Cc2ccccc2)NC(=O)[C@H](CCN)NC(=O)[C@@H](NC(=O)[C@H](CCN)NC(=O)[C@@H](NC(=O)[C@H](CSSCCC2CCCCC2)NC(=O)CN)[C@@H](C)O)CCNC(=O)[C@H]([C@@H](C)O)NC(=O)[C@H](CCN)NC(=O)[C@H](CCN)NC1=O` (H-GC(S(2-cyclohexylethyl))T[Dab][Dab][Dab][dF]L[Dab][Dab]T; lactam 5-C), the Stability entry in series [2] is “Unstable”. In series [3], the remaining at 24 h, 1 mg/ml was found to be 70%. The Activity result in the series on Erythrocyte was “Non-Toxic”.
As to `CC(C)C[C@@H]1NC(=O)[C@@H](Cc2ccccc2)NC(=O)[C@H](CCN)NC(=O)[C@@H](NC(=O)[C@H](CCN)NC(=O)[C@@H](NC(=O)[C@@H](CSSCCC2CCCCC2)NC(=O)CN)[C@@H](C)O)CCNC(=O)[C@H]([C@@H](C)O)NC(=O)[C@H](CCN)NC(=O)[C@H](CCN)NC1=O` (H-G[dC](S(2-cyclohexylethyl))T[Dab][Dab][Dab][dF]L[Dab][Dab]T; lactam 5-C), the Activity result in the series with Erythrocyte is reported as “Non-Toxic”.
On the same count and under the same terms, as for `CC(C)C[C@@H]1NC(=O)[C@@H](Cc2ccccc2)NC(=O)[C@H](CCN)NC(=O)[C@@H](NC(=O)[C@H](CCN)NC(=O)[C@@H](NC(=O)[C@H](N)CSSCc2ccc(-c3ccccc3)cc2)[C@@H](C)O)CCNC(=O)[C@H]([C@@H](C)O)NC(=O)[C@H](CCN)NC(=O)[C@H](CCN)NC1=O` (H-[dC](X5)T[Dab][Dab][Dab][dF]L[Dab][Dab]T; lactam 4-C), the entry is “Non-Toxic”.
For POLYMYXIN B [listing 1 of 2 here], the MIC came out at 1 µg/mL with Escherichia coli, 0.25 µg/mL in the series with Klebsiella pneumoniae, 0.25 µg/mL in the series on Acinetobacter baumannii and 1 µg/mL with Pseudomonas aeruginosa.
Regarding `CC(C)C[C@@H]1NC(=O)[C@@H](Cc2ccccc2)NC(=O)[C@H](CCN)NC(=O)[C@@H](NC(=O)[C@H](CCN)NC(=O)[C@@H](NC(=O)[C@H](CSSc2ccc(-c3ccccc3)cc2)NC(=O)CN)[C@@H](C)O)CCNC(=O)[C@H]([C@@H](C)O)NC(=O)[C@H](CCN)NC(=O)[C@H](CCN)NC1=O` (H-GC(X6)T[Dab][Dab][Dab][dF]L[Dab][Dab]T; lactam 5-C), the Activity result in the series on Erythrocyte is listed as “Non-Toxic”.
Same read-out and setting: next, POLYMYXIN B [listing 2 of 2 here]: “Non-Toxic”; `CC(C)C[C@@H]1NC(=O)[C@@H](Cc2ccccc2)NC(=O)[C@H](CCN)NC(=O)[C@@H](NC(=O)[C@H](CCN)NC(=O)[C@@H](NC(=O)[C@H](N)CSSCCC2CCCCC2)[C@@H](C)O)CCNC(=O)[C@H]([C@@H](C)O)NC(=O)[C@H](CCN)NC(=O)[C@H](CCN)NC1=O` (H-[dC](S(2-cyclohexylethyl))T[Dab][Dab][Dab][dF]L[Dab][Dab]T; lactam 4-C): “Non-Toxic”.
With `CC(C)CCSSC[C@@H](N)C(=O)N[C@H](C(=O)N[C@@H](CCN)C(=O)N[C@H]1CCNC(=O)[C@H]([C@@H](C)O)NC(=O)[C@H](CCN)NC(=O)[C@H](CCN)NC(=O)[C@H](CC(C)C)NC(=O)[C@@H](Cc2ccccc2)NC(=O)[C@H](CCN)NC1=O)[C@@H](C)O` (H-[dC](S(3-Methylbutyl))T[Dab][Dab][Dab][dF]L[Dab][Dab]T; lactam 4-C), the Stability result in [2] was “Unstable”. In series [3], the remaining at 24 h, 1 mg/ml amounted to 70%. In series [4], the CC50 at 24 h was 192 µM. Further, the Activity result in the series with Erythrocyte was “Non-Toxic”.
With `CC(C)C[C@@H]1NC(=O)[C@@H](Cc2ccccc2)NC(=O)[C@H](CCN)NC(=O)[C@@H](NC(=O)[C@H](CCN)NC(=O)[C@@H](NC(=O)[C@H](N)CSSCc2cccc(Cl)c2)[C@@H](C)O)CCNC(=O)[C@H]([C@@H](C)O)NC(=O)[C@H](CCN)NC(=O)[C@H](CCN)NC1=O` (H-[dC](S(3-Cl-benzyl))T[Dab][Dab][Dab][dF]L[Dab][Dab]T; lactam 4-C), in the series on Erythrocyte, the Activity result is “Non-Toxic”.
Regarding `CC(C)CCCCC[C@@H](N)C(=O)N[C@H](C(=O)N[C@@H](CCN)C(=O)N[C@H]1CCNC(=O)[C@H]([C@@H](C)O)NC(=O)[C@H](CCN)NC(=O)[C@H](CCN)NC(=O)[C@H](CC(C)C)NC(=O)[C@@H](Cc2ccccc2)NC(=O)[C@H](CCN)NC1=O)[C@@H](C)O` (H-[X2]T[Dab][Dab][Dab][dF]L[Dab][Dab]T; lactam 4-C), the CC50 at 24 h in [4] is 82 µM. In addition, the Activity result in the series on Erythrocyte is “Non-Toxic”.
